Usually inhibition stands for the drop in the measured response relative to a control, in per cent. As a reminder, the Papp is the rate of passage across a membrane or cell layer, normalised by area and donor concentration. What is called pIC50 is the negative decadic logarithm of the IC50, by convention in mol/L.

A short description of series [1]: Antioxidant activity assessed as ABTS free radical scavenging activity measured as trolox equivalent after 1 hr by spectrophotometry. Type of series: physicochemical. In short, it runs like this: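 ABTS radical cation generated by passing 5 mM ABTS stock through MnO2 and filtering; 245 µL radical solution added to 5 µL sample or trolox, stirred 30 s, kept dark 1 h, A734 read against MeOH blanks. Trolox calibration; expressed as µmol trolox/µmol compound; triplicate analyses, mean ± SEM of three experiments.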

The nature of series [2]: Antioxidant activity assessed as total polyphenolics measured as gallic acid equivalent after 30 mins by Folin-Ciocalteu assay. Type of series: physicochemical. As to conditions: 0.5 h.
A short description of series [3]: Antioxidant activity assessed as DPPH free radical scavenging activity measured as trolox equivalent after 30 mins by spectrophotometry. It counts as physicochemical. Details: unit not given beside the values. As to conditions: 0.5 h. In short, it runs like this: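 Sample or trolox (5 µL) mixed with 250 µL methanolic DPPH (0.025 g/L), shaken, held in darkness 30 min, absorbance at 515 nm. Calibrated with trolox solutions; reported as µmol trolox/µmol compound; triplicate, mean ± SEM of three experiments.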
A general note: DPPH is a stable violet radical that fades when it is reduced.

Series [4] has as its target Microtubule-associated protein tau (Homo sapiens) (UniProt P10636). The series is described as follows: Inhibition of aggregation of TAU (unknown origin) expressed in Escherichia coli BL21 (DE3) at 10 uM after 24 hrs by thioflavin S fluorescence assay. In short, it runs like this:
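E. coli BL21(DE3) with pTARA (T7 RNA polymerase under pBAD) transformed with pRKT42 encoding four-repeat tau; overnight culture at 37 °C in M9 with 0.5% glucose, ampicillin 50 µg/mL, chloramphenicol 12.5 µg/mL. Th-S fluorescence at 455 nm (ex 375 nm) normalised to OD600, with induced untreated cells as 100%; mean ± SEM of four experiments.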

The target of series [5] is Amyloid-beta precursor protein (Homo sapiens) (UniProt P05067). The series is described as follows: Inhibition of aggregation of amyloid beta (1 to 42) (unknown origin) expressed in Escherichia coli BL21 (DE3) at 10 uM after 24 hrs by thioflavin S fluorescence assay. The essentials:
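E. coli BL21(DE3) carrying Aβ42 plasmid grown overnight at 37 °C in LB with kanamycin 50 µg/mL; diluted into LB with kanamycin, 1 mM IPTG, compound in DMSO and Th-S, grown 24 h at 37 °C, 1400 rpm; DMSO-only negative control. Th-S emission 455 nm (ex 375 nm) normalised to OD600, induced untreated cells set as 100%; mean ± SEM of four experiments.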

A short description of series [6]: in vitro. As to conditions: PAMPA. (In general: The PAMPA barrier holds no transporters, so it reflects passive diffusion.)
Series [7] addresses T1, Cholinesterase (Homo sapiens, UniProt P06276). The series is described as follows: Inhibition of human serum BChE using butyrylthiocholine iodide preincubated for 20 mins before substrate addition by Ellman method. In short, it runs like this:
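Ellman spectrophotometric assay in 0.1 M phosphate buffer. Enzymes were human recombinant AChE and human serum BChE. Inhibitor (at least 10 increasing concentrations, in duplicate) was preincubated 20 min at 37 °C. Acetylthiocholine iodide (450 µM, AChE) or butyrylthiocholine iodide (300 µM, BChE) was then added and reacted 5 min at 37 °C, with absorbance read at 414 nm. The no-inhibitor control set 100% activity. IC50 came from non-linear regression, at least 4 experiments.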
On the technique in general: Ellman's reagent forms a yellow product with free thiols.

The target of series [8] is T2, Acetylcholinesterase (Homo sapiens, UniProt P22303). Kind of series: Inhibition of human recombinant AChE using acetylthiocholine iodide as substrate preincubated for 20 mins before substrate addition by Ellman method.
T2 sequence (P22303 whole entry): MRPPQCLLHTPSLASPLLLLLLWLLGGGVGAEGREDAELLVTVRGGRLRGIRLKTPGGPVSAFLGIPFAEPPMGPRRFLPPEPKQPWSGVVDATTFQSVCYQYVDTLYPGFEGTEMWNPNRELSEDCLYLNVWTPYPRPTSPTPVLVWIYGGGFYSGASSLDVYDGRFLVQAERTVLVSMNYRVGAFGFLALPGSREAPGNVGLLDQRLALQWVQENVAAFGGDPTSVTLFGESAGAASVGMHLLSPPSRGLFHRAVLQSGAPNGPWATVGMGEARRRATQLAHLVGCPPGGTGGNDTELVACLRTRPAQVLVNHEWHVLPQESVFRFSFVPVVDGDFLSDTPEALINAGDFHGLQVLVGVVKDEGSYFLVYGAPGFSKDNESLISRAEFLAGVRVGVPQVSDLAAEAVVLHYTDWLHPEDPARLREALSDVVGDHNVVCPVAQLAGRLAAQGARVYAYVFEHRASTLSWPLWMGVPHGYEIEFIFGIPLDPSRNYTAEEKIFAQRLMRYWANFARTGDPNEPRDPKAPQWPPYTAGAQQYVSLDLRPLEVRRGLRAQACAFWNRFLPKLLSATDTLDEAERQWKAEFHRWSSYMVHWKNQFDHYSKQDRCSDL
The target of series [9] is T1, Cholinesterase. Kind of series: Inhibition of human serum BChE using butyrylthiocholine iodide at 10 uM preincubated for 20 mins before substrate addition by Ellman method.
Series [10] deals with T2, Acetylcholinesterase. Kind of series: Inhibition of human recombinant AChE using acetylthiocholine iodide as substrate at 10 uM preincubated for 20 mins before substrate addition by Ellman method.

The structures appear in SMILES notation. pIC50: −log10 of the molar value.

Chain of Amyloid-beta precursor protein (Homo sapiens) (P05067 whole entry): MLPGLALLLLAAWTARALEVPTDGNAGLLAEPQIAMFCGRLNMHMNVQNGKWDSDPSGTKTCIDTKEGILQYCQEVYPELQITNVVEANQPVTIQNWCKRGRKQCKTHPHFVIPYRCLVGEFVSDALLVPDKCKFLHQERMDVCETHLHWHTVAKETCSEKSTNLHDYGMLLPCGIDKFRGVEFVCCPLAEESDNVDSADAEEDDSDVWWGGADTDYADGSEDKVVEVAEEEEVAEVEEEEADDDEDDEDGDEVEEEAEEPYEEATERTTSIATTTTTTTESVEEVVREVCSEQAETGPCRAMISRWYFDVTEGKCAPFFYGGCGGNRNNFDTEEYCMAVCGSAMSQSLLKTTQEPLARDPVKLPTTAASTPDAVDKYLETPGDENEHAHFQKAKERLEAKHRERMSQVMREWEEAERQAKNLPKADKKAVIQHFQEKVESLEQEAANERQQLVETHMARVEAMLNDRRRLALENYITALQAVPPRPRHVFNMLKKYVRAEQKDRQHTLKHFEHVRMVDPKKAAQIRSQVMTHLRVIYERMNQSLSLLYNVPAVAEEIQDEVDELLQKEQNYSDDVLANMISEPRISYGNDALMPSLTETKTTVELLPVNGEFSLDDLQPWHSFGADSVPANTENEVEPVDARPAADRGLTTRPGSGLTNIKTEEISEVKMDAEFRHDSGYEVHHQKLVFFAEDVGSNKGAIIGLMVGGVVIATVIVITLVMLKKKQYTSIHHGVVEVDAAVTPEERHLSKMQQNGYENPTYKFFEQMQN
Chain of Microtubule-associated protein tau (Homo sapiens) (P10636 whole entry): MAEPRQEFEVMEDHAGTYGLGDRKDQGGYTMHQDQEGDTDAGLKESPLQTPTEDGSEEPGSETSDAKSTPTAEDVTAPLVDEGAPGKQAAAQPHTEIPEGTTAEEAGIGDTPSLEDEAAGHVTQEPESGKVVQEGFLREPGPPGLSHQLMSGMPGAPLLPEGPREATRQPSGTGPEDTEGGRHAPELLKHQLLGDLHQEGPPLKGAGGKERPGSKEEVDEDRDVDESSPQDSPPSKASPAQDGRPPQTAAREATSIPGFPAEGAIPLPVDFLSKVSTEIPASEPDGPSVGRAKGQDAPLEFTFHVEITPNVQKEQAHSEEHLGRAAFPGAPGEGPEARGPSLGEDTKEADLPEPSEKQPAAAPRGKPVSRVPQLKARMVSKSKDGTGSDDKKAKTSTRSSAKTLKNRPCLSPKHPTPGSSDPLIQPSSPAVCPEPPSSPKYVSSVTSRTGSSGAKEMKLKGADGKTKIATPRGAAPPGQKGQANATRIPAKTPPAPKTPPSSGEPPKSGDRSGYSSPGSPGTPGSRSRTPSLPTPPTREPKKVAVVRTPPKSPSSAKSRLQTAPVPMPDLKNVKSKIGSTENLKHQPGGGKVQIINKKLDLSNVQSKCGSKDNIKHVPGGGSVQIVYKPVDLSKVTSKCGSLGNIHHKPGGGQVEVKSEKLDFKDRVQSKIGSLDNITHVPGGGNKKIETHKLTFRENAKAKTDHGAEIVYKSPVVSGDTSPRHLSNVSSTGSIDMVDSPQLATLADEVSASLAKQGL
T1 sequence (P06276 whole entry): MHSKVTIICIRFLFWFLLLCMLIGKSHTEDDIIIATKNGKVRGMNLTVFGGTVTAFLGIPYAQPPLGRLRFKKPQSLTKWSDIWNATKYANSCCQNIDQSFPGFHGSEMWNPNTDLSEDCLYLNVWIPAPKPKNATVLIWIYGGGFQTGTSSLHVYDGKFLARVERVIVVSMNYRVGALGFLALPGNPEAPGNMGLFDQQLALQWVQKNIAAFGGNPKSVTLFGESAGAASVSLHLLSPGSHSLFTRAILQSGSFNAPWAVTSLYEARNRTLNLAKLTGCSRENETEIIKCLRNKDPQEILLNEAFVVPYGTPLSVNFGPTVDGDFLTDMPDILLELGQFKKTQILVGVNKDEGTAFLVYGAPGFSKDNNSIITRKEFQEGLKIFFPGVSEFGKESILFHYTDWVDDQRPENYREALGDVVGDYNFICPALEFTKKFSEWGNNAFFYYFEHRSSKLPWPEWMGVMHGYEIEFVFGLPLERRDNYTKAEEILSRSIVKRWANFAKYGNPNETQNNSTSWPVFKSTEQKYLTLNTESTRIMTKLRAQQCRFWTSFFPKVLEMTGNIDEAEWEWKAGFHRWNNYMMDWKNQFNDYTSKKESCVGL

Take `O=C(O)c1cc(O)c(O)c(O)c1` [GALLIC ACID]: the values for the Activity in series [1], in [2] and in series [3] were 18.6, 1033 mgequiv/g and 10.3, respectively.
For the molecule `CC1=CC2Cc3nc4cc(Cl)ccc4c(N)c3C(C1)C2` (stereo not given) [HUPRINE Y], the inhibition in series [4] came to 7.6%; in series [5], 8.9%. In addition, the results for the Activity in series [1], in series [2] and in series [3] were 2.6, 10.2 mgequiv/g and 1, respectively.
Take `COc1cc(CCC(=O)/C=C/c2ccc(CNc3c4c(nc5cc(Cl)ccc35)CC3CC(C)=CC4C3)cc2)cc(CN(C)C)c1O` (stereo not given): the inhibition in series [4] stood at 40.1%; in series [5], 53.9%. The Activity was 11.8 in series [1], 68.8 mgequiv/g in [2] and 2.8 in series [3]. Further, in series [6], the Papp turned out to be 8.4 ×10⁻⁶ cm/s. Moreover, the pIC50 in series [7] is 6.74; in series [8], 7.68.
Take `COc1cc(CCC(=O)/C=C/CCCNc2c3c(nc4cc(Cl)ccc24)CC2CC(C)=CC3C2)ccc1O` (stereo not given): the inhibition in [4] is 35.2%; in [5], 39.3%. The Activity worked out at 7.6 in series [1], 29.8 mgequiv/g in series [2] and 6.6 in [3]. In series [6], this molecule yielded a Papp of 11.7 ×10⁻⁶ cm/s. Also, the values for the pIC50 in [7] and in series [8] were 6.01 and 8.17, respectively.
For `CCCCC/C=C/C(=O)CCc1ccc(O)c(OC)c1` [SHOGAOL], the inhibition in series [4] is 9.2%; in [9], 6%; in series [10] it was 28%; in series [5], 10.5%. Besides, the Activity in series [1] was found to be 26.2; in [2], 384 mgequiv/g; in series [3], 12.2. In addition, in [6], the Papp came to 14.7 ×10⁻⁶ cm/s.
Turning to `COc1cc(CCC(=O)/C=C/c2ccc(CNc3c4c(nc5cc(Cl)ccc35)CC3CC(C)=CC4C3)cc2)ccc1O` (stereo not given), the inhibition came to 51% in series [4] and 70.6% in [5]. The Activity was 10.5 in [1], 50 mgequiv/g in [2] and 8.8 in series [3]. In addition, the Papp in series [6] amounted to 6.5 ×10⁻⁶ cm/s. For the same molecule, the pIC50 in series [7] was 6.13; in [8], 7.74.

(Values after ChEMBL document CHEMBL3352812, “Shogaol-huprine hybrids: dual antioxidant and anticholinesterase agents with β-amyloid and tau anti-aggregating properties” (Bioorg Med Chem, 2014).)
